Measurements collected from several papers.
Lines come from different studies, so protocols differ.
Target: Serine/threonine-protein kinase 24 (STK24, Homo sapiens, UniProt Q9Y6E0)

SMILES	read-out	mode	method	tested at	measurement	value
Cn1cc(-c2cccc(N3CCc4c(sc5c4CC(C)(C)C5)C3=O)c2CO)cc(Nc2ccncn2)c1=O	enzyme activity	inhibitor		1 µM	inhibition	3%
O=c1[nH]c2ccccc2n1C1CCN(Cc2ccc(-c3[nH]c4cc5ncnc5cc4nc3-c3ccccc3)cc2)CC1	cell-free assay			0.5 µM	remaining signal	90.7%
Cn1cc(-c2cc(F)cc(N3CCn4c(cc5c4CCCC5)C3=O)c2CO)cc(Nc2ccc(N3CCN(C4COC4)CC3)cn2)c1=O	enzyme activity	inhibitor		0.1 µM	inhibition	18%
N#CC1(c2ccccn2)CCN(Cc2cc(C(=O)O)c(=O)n3ccccc23)CC1	cell-free assay		competition with immobilised ligand	1 µM	remaining binding	100%
Cc1nn(C)cc1-c1nc2c(N3CCN(Cc4ccc(Cl)cc4)CC3)c(Cl)cnc2[nH]1	binding		competition with immobilised ligand	1 µM	remaining binding	85%
CC(C)(C)c1cc(C=C(C#N)C#N)cc(Br)c1O	enzyme activity	inhibitor		0.5 µM	remaining activity	96.3%
Nc1ncc(-c2nc(N3CCOCC3)nc(N3CCOCC3)n2)c(C(F)F)n1	binding		competition with immobilised ligand	10 µM	remaining binding	91%
COc1ncccc1-c1cnn2ccc(N3CCN(C(=O)OC(C)C)CC3)nc12	binding		competition with immobilised ligand	1 µM	remaining binding	84%
Cn1cncc1[C@@](O)(COc1ccc(C#N)cc1-c1ccc(OC(F)(F)F)cc1)c1ccc(C#N)cc1	cell-free assay		competition with immobilised ligand	1 µM	remaining binding	100%
COCc1c(-c2cc3cc(C)cc(OC)c3s2)c2c(N)ncnn2c1CN1CCNC(=O)C1	cell-free assay		competition with immobilised ligand	1 µM	inhibition	90.6%
